Experimental data published in ChEMBL document CHEMBL4689842, “EUbOPEN Chemogenomics Library wave 1” (2021).

Key:
Assay type in all cases: toxicity, cell-based
U2OS = test: Incucyte cell viability with U2OS; details: human, 10 µM, compound concentration 10 uM; note: filed as whole numbers so only -1 and 0 and 1 occur
HEK-293T = test: Incucyte cell viability with HEK293T; details: human, 10 µM, compound concentration 10 uM; note: filed as whole numbers so only -1 and 0 and 1 occur
Fibroblast [1] = test: Incucyte cell viability with human fibroblast; details: 10 µM, compound concentration 10 uM; note: filed as whole numbers so only -1 and 0 and 1 occur
Fibroblast [2] = test: Multiplex assay against human fibroblast
In short: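 Values for tubulin, mitochondrial-mass and membrane-permeability phenotypes are per cents of cells with healthy nuclei. These cells were identified by CellPathfinder machine-learning gating of live cells that had been stained at seeding with Hoechst33342, BioTracker Green Microtubule Cytoskeleton Dye, MitoTracker Red and Annexin V Alexa Fluor 680 and imaged on a CQ1 microscope at 37°C and 5% CO2 after compound addition. The gating first set Hoechst high-intensity objects apart from normal cells, then split normal cells into healthy, pyknosed or fragmented nuclei, and pyknosed cells into mitotic or apoptotic.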

[3] = 0 h, replicate number 2, timepoint 0 hours
[4] = 6 h, replicate number 1, timepoint 6 hours
[5] = 12 h, replicate number 1, timepoint 12 hours
[6] = 18 h, replicate number 1, timepoint 18 hours
[7] = 24 h, replicate number 1, timepoint 24 hours
[8] = 12 h, 1 µM, compound concentration 1 uM, replicate 1
[9] = 12 h, 1 µM, compound concentration 1 uM, replicate 2
[10] = 12 h, 10 µM, compound concentration 10 uM, replicate 1
[11] = 12 h, 10 µM, compound concentration 10 uM, replicate 2
[12] = 24 h, 1 µM, compound concentration 1 uM, replicate 1
[13] = 24 h, 1 µM, compound concentration 1 uM, replicate 2
[14] = 24 h, 10 µM, compound concentration 10 uM, replicate 1
[15] = 24 h, 10 µM, compound concentration 10 uM, replicate 2
[16] = 48 h, 1 µM, compound concentration 1 uM, replicate 1
[17] = 48 h, 1 µM, compound concentration 1 uM, replicate 2
[18] = 48 h, 10 µM, compound concentration 10 uM, replicate 1
[19] = 48 h, 10 µM, compound concentration 10 uM, replicate 2

CCCc1cc(C)[nH]c(=O)c1CNC(=O)c1cc(-c2ccc(N3CCN(C(C)C)CC3)nc2)cc2c1cnn2C(C)C
Growth Rate (U2OS; [3]): 0
Growth Rate (U2OS; [4]): 1
Growth Rate (U2OS; [5]): 1
Growth Rate (U2OS; [6]): 0
Growth Rate (U2OS; [7]): 0
Growth Rate (U2OS; 24 h, replicate number 2, timepoint 24 hours): 1
Growth Rate (HEK-293T; [4]): 0
Growth Rate (HEK-293T; [5]): 0
Growth Rate (HEK-293T; [6]): 0
Growth Rate (HEK-293T; [7]): 0
Growth Rate (Fibroblast [1]; [3]): 0
Growth Rate (Fibroblast [1]; [4]): 0
Growth Rate (Fibroblast [1]; [5]): 0
Growth Rate (Fibroblast [1]; 12 h, replicate number 2, timepoint 12 hours): 1
Growth Rate (Fibroblast [1]; [6]): 0
Growth Rate (Fibroblast [1]; [7]): 0
Population Apoptotic (%) (Fibroblast [2]; [8]): 73%
Population Fragmented Nuclei (%) (Fibroblast [2]; [8]): 26%
Population Healthy Nuclei (%) (Fibroblast [2]; [8]): 41%
Population Hoechst High Intensity Objects (%) (Fibroblast [2]; [8]): 22%
Population Membrane Permeable-Phenotype (%) (Fibroblast [2]; [8]): 4%
Population Mitochondria Different-Phenotype (%) (Fibroblast [2]; [8]): 32%
Population Mitotic Cells (%) (Fibroblast [2]; [8]): 26%
Population Normal (%) (Fibroblast [2]; [8]): 77%
Population Pyknosed Nuclei (%) (Fibroblast [2]; [8]): 31%
Population Tubulin-Different-Phenotype (%) (Fibroblast [2]; [8]): 52%
Total Cell Count (Fibroblast [2]; [8]): 77
Population Apoptotic (%) (Fibroblast [2]; [9]): 20%
Population Fragmented Nuclei (%) (Fibroblast [2]; [9]): 19%
Population Healthy Nuclei (%) (Fibroblast [2]; [9]): 70%
Population Hoechst High Intensity Objects (%) (Fibroblast [2]; [9]): 10%
Population Membrane Permeable-Phenotype (%) (Fibroblast [2]; [9]): 8%
Population Mitochondria Different-Phenotype (%) (Fibroblast [2]; [9]): 91%
Population Mitotic Cells (%) (Fibroblast [2]; [9]): 80%
Population Normal (%) (Fibroblast [2]; [9]): 89%
Population Pyknosed Nuclei (%) (Fibroblast [2]; [9]): 9%
Population Tubulin-Different-Phenotype (%) (Fibroblast [2]; [9]): 94%
Total Cell Count (Fibroblast [2]; [9]): 56
Population Apoptotic (%) (Fibroblast [2]; [10]): 48%
Population Fragmented Nuclei (%) (Fibroblast [2]; [10]): 24%
Population Healthy Nuclei (%) (Fibroblast [2]; [10]): 32%
Population Hoechst High Intensity Objects (%) (Fibroblast [2]; [10]): 29%
Population Membrane Permeable-Phenotype (%) (Fibroblast [2]; [10]): 6%
Population Mitochondria Different-Phenotype (%) (Fibroblast [2]; [10]): 21%
Population Mitotic Cells (%) (Fibroblast [2]; [10]): 51%
Population Normal (%) (Fibroblast [2]; [10]): 70%
Population Pyknosed Nuclei (%) (Fibroblast [2]; [10]): 42%
Population Tubulin-Different-Phenotype (%) (Fibroblast [2]; [10]): 69%
Total Cell Count (Fibroblast [2]; [10]): 143
Population Apoptotic (%) (Fibroblast [2]; [11]): 85%
Population Fragmented Nuclei (%) (Fibroblast [2]; [11]): 13%
Population Healthy Nuclei (%) (Fibroblast [2]; [11]): 47%
Population Hoechst High Intensity Objects (%) (Fibroblast [2]; [11]): 5%
Population Membrane Permeable-Phenotype (%) (Fibroblast [2]; [11]): 79%
Population Mitochondria Different-Phenotype (%) (Fibroblast [2]; [11]): 100%
Population Mitotic Cells (%) (Fibroblast [2]; [11]): 14%
Population Normal (%) (Fibroblast [2]; [11]): 94%
Population Pyknosed Nuclei (%) (Fibroblast [2]; [11]): 38%
Population Tubulin-Different-Phenotype (%) (Fibroblast [2]; [11]): 100%
Total Cell Count (Fibroblast [2]; [11]): 57
Population Apoptotic (%) (Fibroblast [2]; [12]): 31%
Population Fragmented Nuclei (%) (Fibroblast [2]; [12]): 30%
Population Healthy Nuclei (%) (Fibroblast [2]; [12]): 47%
Population Hoechst High Intensity Objects (%) (Fibroblast [2]; [12]): 16%
Population Membrane Permeable-Phenotype (%) (Fibroblast [2]; [12]): 11%
Population Mitochondria Different-Phenotype (%) (Fibroblast [2]; [12]): 20%
Population Mitotic Cells (%) (Fibroblast [2]; [12]): 68%
Population Normal (%) (Fibroblast [2]; [12]): 83%
Population Pyknosed Nuclei (%) (Fibroblast [2]; [12]): 22%
Population Tubulin-Different-Phenotype (%) (Fibroblast [2]; [12]): 85%
Total Cell Count (Fibroblast [2]; [12]): 86
Population Apoptotic (%) (Fibroblast [2]; [13]): 33%
Population Fragmented Nuclei (%) (Fibroblast [2]; [13]): 20%
Population Healthy Nuclei (%) (Fibroblast [2]; [13]): 51%
Population Hoechst High Intensity Objects (%) (Fibroblast [2]; [13]): 10%
Population Membrane Permeable-Phenotype (%) (Fibroblast [2]; [13]): 10%
Population Mitochondria Different-Phenotype (%) (Fibroblast [2]; [13]): 78%
Population Mitotic Cells (%) (Fibroblast [2]; [13]): 66%
Population Normal (%) (Fibroblast [2]; [13]): 90%
Population Pyknosed Nuclei (%) (Fibroblast [2]; [13]): 27%
Population Tubulin-Different-Phenotype (%) (Fibroblast [2]; [13]): 82%
Total Cell Count (Fibroblast [2]; [13]): 53
Population Apoptotic (%) (Fibroblast [2]; [14]): 46%
Population Fragmented Nuclei (%) (Fibroblast [2]; [14]): 21%
Population Healthy Nuclei (%) (Fibroblast [2]; [14]): 43%
Population Hoechst High Intensity Objects (%) (Fibroblast [2]; [14]): 25%
Population Membrane Permeable-Phenotype (%) (Fibroblast [2]; [14]): 4%
Population Mitochondria Different-Phenotype (%) (Fibroblast [2]; [14]): 37%
Population Mitotic Cells (%) (Fibroblast [2]; [14]): 53%
Population Normal (%) (Fibroblast [2]; [14]): 74%
Population Pyknosed Nuclei (%) (Fibroblast [2]; [14]): 35%
Population Tubulin-Different-Phenotype (%) (Fibroblast [2]; [14]): 59%
Total Cell Count (Fibroblast [2]; [14]): 199
Population Apoptotic (%) (Fibroblast [2]; [15]): 91%
Population Fragmented Nuclei (%) (Fibroblast [2]; [15]): 8%
Population Healthy Nuclei (%) (Fibroblast [2]; [15]): 48%
Population Hoechst High Intensity Objects (%) (Fibroblast [2]; [15]): 9%
Population Membrane Permeable-Phenotype (%) (Fibroblast [2]; [15]): 85%
Population Mitochondria Different-Phenotype (%) (Fibroblast [2]; [15]): 100%
Population Mitotic Cells (%) (Fibroblast [2]; [15]): 8%
Population Normal (%) (Fibroblast [2]; [15]): 90%
Population Pyknosed Nuclei (%) (Fibroblast [2]; [15]): 42%
Population Tubulin-Different-Phenotype (%) (Fibroblast [2]; [15]): 100%
Total Cell Count (Fibroblast [2]; [15]): 60
Population Apoptotic (%) (Fibroblast [2]; [16]): 66%
Population Healthy Nuclei (%) (Fibroblast [2]; [16]): 50%
Population Hoechst High Intensity Objects (%) (Fibroblast [2]; [16]): 20%
Population Membrane Permeable-Phenotype (%) (Fibroblast [2]; [16]): 7%
Population Mitochondria Different-Phenotype (%) (Fibroblast [2]; [16]): 23%
Population Mitotic Cells (%) (Fibroblast [2]; [16]): 33%
Population Normal (%) (Fibroblast [2]; [16]): 79%
Population Pyknosed Nuclei (%) (Fibroblast [2]; [16]): 15%
Population Tubulin-Different-Phenotype (%) (Fibroblast [2]; [16]): 63%
Total Cell Count (Fibroblast [2]; [16]): 96
Population Apoptotic (%) (Fibroblast [2]; [17]): 50%
Population Fragmented Nuclei (%) (Fibroblast [2]; [17]): 34%
Population Healthy Nuclei (%) (Fibroblast [2]; [17]): 63%
Population Hoechst High Intensity Objects (%) (Fibroblast [2]; [17]): 10%
Population Membrane Permeable-Phenotype (%) (Fibroblast [2]; [17]): 8%
Population Mitochondria Different-Phenotype (%) (Fibroblast [2]; [17]): 10%
Population Mitotic Cells (%) (Fibroblast [2]; [17]): 50%
Population Normal (%) (Fibroblast [2]; [17]): 90%
Population Pyknosed Nuclei (%) (Fibroblast [2]; [17]): 1%
Population Tubulin-Different-Phenotype (%) (Fibroblast [2]; [17]): 73%
Total Cell Count (Fibroblast [2]; [17]): 120
Population Apoptotic (%) (Fibroblast [2]; [18]): 77%
Population Fragmented Nuclei (%) (Fibroblast [2]; [18]): 34%
Population Healthy Nuclei (%) (Fibroblast [2]; [18]): 25%
Population Hoechst High Intensity Objects (%) (Fibroblast [2]; [18]): 38%
Population Membrane Permeable-Phenotype (%) (Fibroblast [2]; [18]): 5%
Population Mitochondria Different-Phenotype (%) (Fibroblast [2]; [18]): 63%
Population Mitotic Cells (%) (Fibroblast [2]; [18]): 22%
Population Normal (%) (Fibroblast [2]; [18]): 61%
Population Pyknosed Nuclei (%) (Fibroblast [2]; [18]): 40%
Population Tubulin-Different-Phenotype (%) (Fibroblast [2]; [18]): 68%
Total Cell Count (Fibroblast [2]; [18]): 124
Population Apoptotic (%) (Fibroblast [2]; [19]): 48%
Population Fragmented Nuclei (%) (Fibroblast [2]; [19]): 22%
Population Healthy Nuclei (%) (Fibroblast [2]; [19]): 41%
Population Hoechst High Intensity Objects (%) (Fibroblast [2]; [19]): 54%
Population Membrane Permeable-Phenotype (%) (Fibroblast [2]; [19]): 0%
Population Mitochondria Different-Phenotype (%) (Fibroblast [2]; [19]): 42%
Population Mitotic Cells (%) (Fibroblast [2]; [19]): 51%
Population Normal (%) (Fibroblast [2]; [19]): 45%
Population Pyknosed Nuclei (%) (Fibroblast [2]; [19]): 35%
Population Tubulin-Different-Phenotype (%) (Fibroblast [2]; [19]): 63%
Total Cell Count (Fibroblast [2]; [19]): 202
